In ChEMBL document CHEMBL5303300, “EUbOPEN Chemogenomics Library - Multiplex” (2023):
Values joined by “and” are separate entries in the source; they are usually repeats but may differ in a detail not shown here. Identical values can stand only once.

What was measured:
[1] = system: Fibroblast; assay: Multiplex assay against human fibroblast; format: toxicity, cell-based; details: number of replicates 2
Summary of the method: (§1)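 Phenotypes for tubulin, mitochondrial mass and membrane permeability are expressed as per cents of healthy-nucleus cells. Cells were stained live at seeding with Hoechst33342, BioTracker Green Microtubule Cytoskeleton Dye, MitoTracker Red and Annexin V Alexa Fluor 680, then imaged after compound addition on a CQ1 microscope at 37°C and 5% CO2. Machine-learning gating in CellPathfinder separated Hoechst high-intensity objects from normal cells, divided normal cells by nuclear state (healthy, pyknosed, fragmented) and divided pyknosed cells into mitotic or apoptotic.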

[2] = system: HEK-293T; assay: Multiplex assay against HEK293T; format: toxicity, cell-based; details: human, number of replicates 2; summary of the method: as §1
[3] = 12 h, 1 µM, compound concentration 1 uM
[4] = 12 h, 10 µM, compound concentration 10 uM
[5] = 24 h, 1 µM, compound concentration 1 uM
[6] = 24 h, 10 µM, compound concentration 10 uM
[7] = 48 h, 1 µM, compound concentration 1 uM
[8] = 48 h, 10 µM, compound concentration 10 uM

For `O=C1CCCN1CCNc1nc(Nc2ccc(Cl)c(Cl)c2)ncc1C(F)(F)F`, the “Population Apoptotic (%)” value [1, 3] was 38% and 28%, the “Population Fragmented Nuclei (%)” value [1, 3] was 10% and 8% and the “Population Healthy Nuclei (%)” value [1, 3] was 76% and 68%. For the same compound, the “Population Hoechst High Intensity Objects (%)” value [1, 3] was 0%, the “Population Membrane Permeable-Phenotype (%)” value [1, 3] was 2% and 1% and the “Population Mitochondria Different-Phenotype (%)” value [1, 3] was 1%. For the same compound, the “Population Mitotic Cells (%)” value [1, 3] was 61% and 71%, the “Population Normal (%)” value [1, 3] was 100% and the “Population Pyknosed Nuclei (%)” value [1, 3] was 13% and 22%. The “Population Tubulin-Different-Phenotype (%)” value [1, 3] was 12% and 9%, the “Total Cell Count” value [1, 3] was 233 and 219 and the “Population Apoptotic (%)” value [1, 4] was 52% and 36%. For the same compound, the “Population Fragmented Nuclei (%)” value [1, 4] was 6% and 15%, the “Population Healthy Nuclei (%)” value [1, 4] was 40% and 52% and the “Population Hoechst High Intensity Objects (%)” value [1, 4] was 0%. For the same compound, the “Population Membrane Permeable-Phenotype (%)” value [1, 4] was 19% and 26%, the “Population Mitochondria Different-Phenotype (%)” value [1, 4] was 1% and 4% and the “Population Mitotic Cells (%)” value [1, 4] was 47% and 63%. The “Population Normal (%)” value [1, 4] was 100%, the “Population Pyknosed Nuclei (%)” value [1, 4] was 52% and 32% and the “Population Tubulin-Different-Phenotype (%)” value [1, 4] was 35% and 50%. The “Total Cell Count” value [1, 4] was 138 and 193, the “Population Apoptotic (%)” value [1, 5] was 54% and 41% and the “Population Fragmented Nuclei (%)” value [1, 5] was 8% and 6%. The “Population Healthy Nuclei (%)” value [1, 5] was 76% and 70%, the “Population Hoechst High Intensity Objects (%)” value [1, 5] was 0% and the “Population Membrane Permeable-Phenotype (%)” value [1, 5] was 5%. For the same compound, the “Population Mitochondria Different-Phenotype (%)” value [1, 5] was 1% and 0%, the “Population Mitotic Cells (%)” value [1, 5] was 45% and 58% and the “Population Normal (%)” value [1, 5] was 100%. The “Population Pyknosed Nuclei (%)” value [1, 5] was 14% and 22%, the “Population Tubulin-Different-Phenotype (%)” value [1, 5] was 14% and 9% and the “Total Cell Count” value [1, 5] was 234 and 227. For the same compound, the “Population Apoptotic (%)” value [1, 6] was 70% and 60%, the “Population Fragmented Nuclei (%)” value [1, 6] was 6% and 15% and the “Population Healthy Nuclei (%)” value [1, 6] was 44% and 50%. For the same compound, the “Population Hoechst High Intensity Objects (%)” value [1, 6] was 0%, the “Population Membrane Permeable-Phenotype (%)” value [1, 6] was 16% and 14% and the “Population Mitochondria Different-Phenotype (%)” value [1, 6] was 3% and 5%. The “Population Mitotic Cells (%)” value [1, 6] was 29% and 39%, the “Population Normal (%)” value [1, 6] was 99% and 100% and the “Population Pyknosed Nuclei (%)” value [1, 6] was 48% and 34%. The “Population Tubulin-Different-Phenotype (%)” value [1, 6] was 53% and 50%, the “Total Cell Count” value [1, 6] was 135 and 198 and the “Population Apoptotic (%)” value [1, 7] was 82% and 66%. The “Population Fragmented Nuclei (%)” value [1, 7] was 13% and 11%, the “Population Healthy Nuclei (%)” value [1, 7] was 73% and 72% and the “Population Hoechst High Intensity Objects (%)” value [1, 7] was 0%. For the same compound, the “Population Membrane Permeable-Phenotype (%)” value [1, 7] was 2% and 1%, the “Population Mitochondria Different-Phenotype (%)” value [1, 7] was 0% and the “Population Mitotic Cells (%)” value [1, 7] was 17% and 33%. For the same compound, the “Population Normal (%)” value [1, 7] was 100% and 99%, the “Population Pyknosed Nuclei (%)” value [1, 7] was 12% and 15% and the “Population Tubulin-Different-Phenotype (%)” value [1, 7] was 11% and 6%. For the same compound, the “Total Cell Count” value [1, 7] was 230 and 215, the “Population Apoptotic (%)” value [1, 8] was 89% and 74% and the “Population Fragmented Nuclei (%)” value [1, 8] was 9% and 17%. The “Population Healthy Nuclei (%)” value [1, 8] was 52% and 53%, the “Population Hoechst High Intensity Objects (%)” value [1, 8] was 0% and the “Population Membrane Permeable-Phenotype (%)” value [1, 8] was 21% and 12%. The “Population Mitochondria Different-Phenotype (%)” value [1, 8] was 0% and 2%, the “Population Mitotic Cells (%)” value [1, 8] was 10% and 25% and the “Population Normal (%)” value [1, 8] was 99% and 100%. The “Population Pyknosed Nuclei (%)” value [1, 8] was 37% and 28%, the “Population Tubulin-Different-Phenotype (%)” value [1, 8] was 40% and 31% and the “Total Cell Count” value [1, 8] was 124 and 180. The “Population Apoptotic (%)” value [2, 3] was 57% and 53%, the “Population Fragmented Nuclei (%)” value [2, 3] was 5% and 3% and the “Population Healthy Nuclei (%)” value [2, 3] was 80% and 83%. For the same compound, the “Population Hoechst High Intensity Objects (%)” value [2, 3] was 9%, the “Population Membrane Permeable-Phenotype (%)” value [2, 3] was 3% and 1% and the “Population Mitochondria Different-Phenotype (%)” value [2, 3] was 26% and 20%. For the same compound, the “Population Mitotic Cells (%)” value [2, 3] was 42% and 46%, the “Population Normal (%)” value [2, 3] was 90% and the “Population Pyknosed Nuclei (%)” value [2, 3] was 13%. For the same compound, the “Population Tubulin-Different-Phenotype (%)” value [2, 3] was 60% and 61%, the “Total Cell Count” value [2, 3] was 624 and 889 and the “Population Apoptotic (%)” value [2, 4] was 57% and 62%. For the same compound, the “Population Fragmented Nuclei (%)” value [2, 4] was 3% and 5%, the “Population Healthy Nuclei (%)” value [2, 4] was 76% and the “Population Hoechst High Intensity Objects (%)” value [2, 4] was 11% and 7%. For the same compound, the “Population Membrane Permeable-Phenotype (%)” value [2, 4] was 5% and 4%, the “Population Mitochondria Different-Phenotype (%)” value [2, 4] was 30% and 21% and the “Population Mitotic Cells (%)” value [2, 4] was 42% and 37%. The “Population Normal (%)” value [2, 4] was 88% and 92%, the “Population Pyknosed Nuclei (%)” value [2, 4] was 19% and 18% and the “Population Tubulin-Different-Phenotype (%)” value [2, 4] was 67% and 66%. The “Total Cell Count” value [2, 4] was 488 and 473, the “Population Apoptotic (%)” value [2, 5] was 57% and 53% and the “Population Fragmented Nuclei (%)” value [2, 5] was 9% and 7%. The “Population Healthy Nuclei (%)” value [2, 5] was 80% and 81%, the “Population Hoechst High Intensity Objects (%)” value [2, 5] was 8% and 9% and the “Population Membrane Permeable-Phenotype (%)” value [2, 5] was 2% and 1%.
